The nature of data set [1]: Therapeutic index, ratio of EC50 for hemolysis of sheep erythrocytes to MIC for Escherichia coli ATCC 8739. Conditions: read-out: TI. The gist of the method:
(§1)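 Computed as the hemolytic EC50 divided by the MIC against the named strain, both in the same mass-per-volume units. Both inputs come from this paper's hemoglobin-leakage and growth-inhibition assays.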

Data set [2] is described as follows: Induction of membrane lysis in DOPC/DOPG large unilamellar vesicles model assessed as release of carboxyfluorescein at 50 ug/mL by fluorescence spectroscopic analysis relative to control. It counts as physicochemical.
Another data set concerns Staphylococcus aureus. The data set is described as follows: Antibacterial activity against Staphylococcus aureus ATCC […] assessed as growth inhibition after 24 hrs by broth microdilution method. It counts as functional. On the technique in general: In broth dilution the organism is exposed to a series of concentrations in liquid medium.
A short description of data set [3]: Therapeutic index, ratio of EC50 for hemolysis of sheep erythrocytes to MIC for Staphylococcus aureus ATCC […]. The settings on record: read-out: TI. The gist of the method: as §1
The nature of data set [4]: Hemolytic activity in sheep erythrocytes after 1 hr. It counts as ADME, cell-based. The settings on record: Ovis aries, Erythrocyte. The gist of the method: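 Red blood cells were exposed to the peptides, and hemoglobin leakage was the read-out.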
Another data set deals with Escherichia coli. In words: Antibacterial activity against Escherichia coli ATCC 8739 assessed as growth inhibition after 24 hrs by broth microdilution method. Conditions: ATCC 8739, 24 h. It counts as functional.
Data set [5] can be described thus: Induction of membrane lysis in DOPC large unilamellar vesicles model assessed as release of carboxyfluorescein at 50 ug/mL by fluorescence spectroscopic analysis relative to control. It counts as physicochemical.

Values after ≈ are worked out from the molar mass of the structure shown. Numbered stars: 1 amine (or outer) side, 2 acyl side, 3 side chain; on linkers, the order of the positions; unused ones are H or OH. Square brackets hold non-standard residues; d marks the D form. Peptide text beside a SMILES is read from it. * marks the point of attachment. X1 = CCCCCCCCC[C@H](N[*:1])C(=O)[*:2]; Decanoyl = CCCCCCCCCC(=O)*

As usually defined, the MIC is the lowest concentration found to suppress growth. One may read the EC50 as the midpoint of the concentration-response curve. For the compound `CCCCCCCCC[C@H](NC(=O)[C@H](CCCNC(=N)N)NC(=O)[C@H](CCCCN)NC(=O)[C@H](CC(C)C)NC(=O)[C@H](CC(C)C)NC(=O)CN)C(=O)N[C@@H](CCCCN)C(=O)N[C@H](C(=O)N[C@@H](CC(C)C)C(=O)N[C@@H](CC(C)C)C(N)=O)[C@@H](C)O` (H-GLLKR[X1]KTLL-NH2), the figures for the selectivity ratio in data set [1] and in data set [3] were 1.9 and 15.6, respectively. For the same compound, the figures for the Activity in data set [2] and in data set [5] were 48% and 45%, respectively. For the same compound, the minimal inhibitory concentration (MIC) with Staphylococcus aureus is 2.5 µg/mL (≈ 2.04 µM); in the data set on Escherichia coli it was 10.3 µg/mL (≈ 8.42 µM). The EC50 in data set [4] is 39 µg/mL (≈ 31.9 µM).

As to `CCCCCCCCCC(=O)NCC(=O)N[C@@H](CC(C)C)C(=O)N[C@@H](CC(C)C)C(=O)N[C@@H](CCCCN)C(=O)N[C@@H](CCCNC(=N)N)C(=O)N[C@H](C(=O)N[C@@H](CCCCN)C(=O)N[C@H](C(=O)N[C@@H](CC(C)C)C(=O)N[C@@H](CC(C)C)C(N)=O)[C@@H](C)O)[C@@H](C)CC` (Decanoyl-GLLKRIKTLL-NH2), the selectivity ratio in data set [1] and in data set [3] was 2 in each case. In addition, the Activity is listed as 100% in data set [2] and 62% in data set [5]. The MIC in the data set on Staphylococcus aureus and in the data set with Escherichia coli was 2.5 µg/mL (≈ 1.91 µM) in each case. The concentration for a half-maximal effect (EC50) in data set [4] is 5 µg/mL (≈ 3.82 µM).

Take H-GLLKRIKTLL-NH2 [ANOPLIN]: the selectivity ratio is > 12.2 in data set [1] and > 24.3 in data set [3]. The figures for the Activity in data set [2] and in data set [5] were 35% and 41%, respectively. In addition, the MIC in the data set on Staphylococcus aureus was found to be 20.6 µg/mL; in the data set on Escherichia coli, 41 µg/mL. The 50% effective concentration (EC50) in data set [4] is > 500 µg/mL.

As for `CCCCCCCCC[C@H](NC(=O)CN)C(=O)N[C@@H](CC(C)C)C(=O)N[C@@H](CCCCN)C(=O)N[C@@H](CCCNC(=N)N)C(=O)N[C@H](C(=O)N[C@@H](CCCCN)C(=O)N[C@H](C(=O)N[C@@H](CC(C)C)C(=O)N[C@@H](CC(C)C)C(N)=O)[C@@H](C)O)[C@@H](C)CC` (H-G[X1]LKRIKTLL-NH2), the values for the selectivity ratio in data set [1] and in data set [3] were 10.5 and 43.2, respectively. In addition, the Activity in data set [2] is recorded as 48%; in data set [5], 47%. For the same compound, the minimal inhibitory concentration (MIC) in the data set with Staphylococcus aureus was 2.5 µg/mL (≈ 2.04 µM); in the data set on Escherichia coli it was 5.2 µg/mL (≈ 4.25 µM). The compound also came in with an EC50 in data set [4] of 108 µg/mL (≈ 88.3 µM).

As to `CCCCCCCCC[C@H](NC(=O)[C@H](CC(C)C)NC(=O)[C@@H](NC(=O)[C@H](CCCCN)NC(=O)[C@@H](NC(=O)[C@H](CCCNC(=N)N)NC(=O)[C@H](CCCCN)NC(=O)[C@H](CC(C)C)NC(=O)[C@H](CC(C)C)NC(=O)CN)[C@@H](C)CC)[C@@H](C)O)C(N)=O` (H-GLLKRIKTL[X1]-NH2), the selectivity ratio came to 3.7 in data set [1] and 30.8 in data set [3]. Further, the Activity in data set [2] and in data set [5] was 48% in each case. Besides, the MIC amounted to 2.5 µg/mL (≈ 2.04 µM) with Staphylococcus aureus and 10.3 µg/mL (≈ 8.42 µM) with Escherichia coli. In addition, in data set [4], it took 77 µg/mL (≈ 62.9 µM) to reach a half-maximal effect (EC50).

The values above are taken from ChEMBL document CHEMBL2396651, “Improving the biological activity of the antimicrobial peptide anoplin by membrane anchoring through a lipophilic amino acid derivative” (Bioorg Med Chem Lett, 2013).
